According to ChEMBL document CHEMBL4706701, “Synthesis and biological activity of selenopsammaplin A and its analogues as antitumor agents with DOT1L inhibitory activity” (Bioorg Med Chem, 2021):

System: MDA-MB-231
Test: Antimetastatic activity against human MDA-MB-231 cells xenografted in ip dosed BALB/c nu mouse assessed as down regulation of vimentin expression in tumor tissue administered thrice per week for 38 days measured 1 week post last dose by Western blot analysis
Type: functional, organism-based
Conditions: dose 5-15 mg/kg, time 45.0 day
Method in brief: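 Frozen tumor portions from the orthotopic MDA-MB-231 nude mouse study homogenized in complete lysis buffer; protein by Bradford assay. Western blotting for H3K79me2, E-cadherin and vimentin, β-actin internal control, band intensities semi-quantified; three separate experiments.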

O=C(NCC[Se][Se]CCNC(=O)/C(Cc1ccccc1)=N/O)/C(Cc1ccccc1)=N/O
Activity: Dose-dependent effect
